Source: PubChem BioAssay (several laboratories)
Only some compounds are listed: those with a hit (about 9.8% of all), similar ones and a draw of the others.
PMI act hi M6P: human PMI activators, high substrate, primary screen, biochemical, fluorescence intensity, near-saturating mannose 6-phosphate; Mannose-6-phosphate isomerase (Homo sapiens), P34949; coupled PMI enzyme assay, resazurin fluorescence, 20 min; active compounds read high; 1 = untreated enzyme, 0 = substrate-free blank; activation factor at 20 µM; hit rate 0.34% among 190,000;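 active = activation factor of 2 or more at 20 µM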
Target sequence (P34949 whole entry, looked up): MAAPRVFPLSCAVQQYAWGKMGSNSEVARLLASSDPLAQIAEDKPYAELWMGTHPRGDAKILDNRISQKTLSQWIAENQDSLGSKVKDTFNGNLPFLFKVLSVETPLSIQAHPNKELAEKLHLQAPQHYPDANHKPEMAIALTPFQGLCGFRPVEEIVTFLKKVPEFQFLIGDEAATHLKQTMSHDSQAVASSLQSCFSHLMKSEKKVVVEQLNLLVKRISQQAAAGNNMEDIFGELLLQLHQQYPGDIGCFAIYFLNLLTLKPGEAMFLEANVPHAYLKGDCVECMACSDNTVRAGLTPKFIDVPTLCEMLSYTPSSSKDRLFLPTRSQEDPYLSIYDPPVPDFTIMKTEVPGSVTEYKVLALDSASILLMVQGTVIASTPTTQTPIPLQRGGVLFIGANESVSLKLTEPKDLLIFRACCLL
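Test system: Human PMI in coupled enzyme assay | Input: 15 ng/mL PMI | Medium: HEPES-buffered pH 7.4 with magnesium and detergent | Compound: One concentration, 20 µM, in 1% DMSO | Incubation: Enzyme reaction with compound 20 min at room temperature | Detection: Diaphorase-driven resazurin-to-resorufin fluorescence, excitation 544, emission 590 nm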
Rad51 HR inh: human RAD51 strand exchange inhibitors, primary screen, biochemical, fluorescence; DNA repair protein RAD51 homolog 1 (Homo sapiens), Q06609; hRad51 DNA strand exchange, fluorescence dequenching; inhibition, % at 10 µM; hit rate 0.085% among 200,000;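 active = inhibition above 40% at the single screening dose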;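 also: 0% = DMSO control wells and 100% = blanks with heterologous ssDNA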
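Test system – preformed human Rad51 ssDNA filaments · Reagent – Donor/quencher-labelled 47-bp dsDNA substrate · Incubation – 37 °C 15-min filament assembly, 30-min compound preincubation, 15-min exchange · Signal – FRET fluorescence dequenching, excitation 485 nm, emission 520 nm · Read-out – percent inhibition from fluorescence, normalised to plate control and blank means · Benchmarks – plate control and blank wells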
WT yeast gro inh: growth inhibition of WT strain, primary screen, mitochondrial fusion inhibitor project, WT and mutant strains, chemical genetic; mitochondrial fusion phenotypic screen; inhibition, % at 10 µM; hit rate 2.1% among 190,000; in the data active = inhibition above about 58%; tested in S. cerevisiae
PMI activator: activators of human PMI, primary screen, biochemical, fluorescence intensity, near-Km mannose 6-phosphate; hit rate 0.005% among 190,000; activation factor at 20 µM; AID 1214, 2008; Mannose-6-phosphate isomerase (Homo sapiens), P34949; purified human PMI, coupled resazurin fluorescence, 20 min; active compounds read high; 1 = vehicle control, 0 substrate-free wells;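 active = activation factor of 2 or more at 20 µM, relative to plate controls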
Lmaj promast: Leishmania major promastigote growth inhibition, primary screen; AID 1063, 2008; inhibition, % at 10 µM; Leishmania major promastigotes, resazurin fluorescence viability; hit rate 9% among 200,000; in the data active = inhibition above about 50%;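 also: promastigotes grown with compound for 44 hours at 28 °C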
Calpain2 inh: inhibitors of pig calpain II, primary screen, biochemical, fluorogenic peptide substrate, 1536-well | purified calpain II, 30 min | inhibition, % at 16 µM | hit rate 0.37% among 220,000 | AID 1236, 2008;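 active = inhibition above about 50%, limit read from the data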
An asterisk follows results filed as active; i = inactive; / = no result shown.

SMILES | PMI act hi M6P | Rad51 HR inh | WT yeast gro inh | PMI activator | Lmaj promast | Calpain2 inh
Cn1cc(C(=O)NCc2cccs2)c(=O)c2cc(S(=O)(=O)N3CCCC3)ccc21 | 1.1 | / | -7.3 | 1.1 | 12.4 | -2.1
O=C(CNC(=O)c1ccccc1)N/N=C/c1ccc([N+](=O)[O-])s1 | 0.9 | 4.2 | -3.0 | 0.9 | 100.5* | 2.3
CCCCOc1ccc(-c2ncc(N)cn2)cc1 | / | 5.1 | / | / | / | -42.4
c1ccc(Cn2nnc3c(N4CCN(Cc5ccc6c(c5)OCO6)CC4)ncnc32)cc1 | 0.9 | 1.9 | 48.0 | 0.9 | -14.8 | 9.5
Cc1ccc(S(=O)(=O)NC2c3cccc4cccc(c34)C2Sc2n[nH]c(N)n2)cc1 (stereo not drawn) | 0.8 | -7.0 | 14.7 | 0.8 | -0.8 | -2.8
Cc1cc(/C=C(\C#N)c2nc3ccccc3[nH]2)c(C)n1C | 0.9 | -52.0 | 13.8 | 1 | 38.5 | -23.9
O=C(CN1CCCN(Cc2ccc(F)cc2Cl)C1=O)NC1CCCC1 | 1.2 | 2.4 | -11.3 | 1.1 | -6.3 | -32.0
Cc1nnc(SCc2ccccc2CSc2nnc(C)s2)s1 | 1 | -6.7 | 5.9 | 1 | 4.7 | 27.6
O=C(Nc1ccccc1N1CCCCC1)c1cccc([N+](=O)[O-])c1 | 0.9 | -5.9 | 78.4* | 0.9 | 10.1 | 14.0
O=C1CC(c2ccccc2)CN1C(=O)c1cncc(Br)c1 (stereo not drawn) | 1 | -0.9 | -12.3 | 1 | -4.1 | 5.4
Cc1ccc(Cn2c(SC3CCOC3=O)nc3ccccc3c2=O)cc1 (stereo not drawn) | 1 | 7.8 | -4.3 | 0.8 | 1.0 | -0.5
O=C(CN1CCCCC1)Nc1ccccc1NC(=O)CN1CCCCC1 | 0.9 | -2.3 | -4.4 | 0.9 | -3.3 | 24.5
O=C(Nc1ccc(N2CCOCC2)c(Cl)c1)c1ccc([N+](=O)[O-])o1 | 0.9 | 12.3 | 18.6 | 1 | 99.8* | -20.6
CC(=O)c1c(C)[nH]c(C(=O)Nc2cccc(S(=O)(=O)N(C)c3ccccc3)c2)c1C | 0.9 | -8.4 | -5.8 | 1 | 95.3* | -65.1
CCCCC(CC)C(=O)Nc1ncc([N+](=O)[O-])s1 (stereo not drawn) | 0.9 | 19.1 | 52.2 | 1 | 59.0* | -3.4
C/C(CC(=O)NC1CCCCC1)=N\NC(=O)Cc1ccc(-c2ccccc2)cc1 | 1 | -29.0 | 1.9 | 0.9 | 6.5 | -12.1
O=C(Cc1ccc(Br)cc1)Nc1cccc(-c2cn3c(n2)SCC3)c1 | 1 | 4.2 | 7.9 | 0.9 | 39.6 | -22.8
COc1ccc(NC(=O)c2c(F)cccc2F)cc1S(=O)(=O)Nc1ccc(Br)cc1 | 0.8 | / | 9.2 | 0.8 | 52.0* | -13.0
CCCCSc1nc(C)cc(C)c1S(=O)(=O)c1ccccc1C | 0.8 | 5.5 | 10.2 | 0.8 | 84.3* | -13.5
Cc1cccn2c(=O)c3cc(C#N)c(=N)n(CCN4CCOCC4)c3nc12 | 1 | / | / | 1 | -12.9 | -483.6
CC(C)CC(c1nnnn1Cc1ccccc1)N1CCN(C(=O)c2ccco2)CC1 (stereo not drawn) | 1.1 | 10.8 | 30.9 | 0.9 | 64.9* | 8.8
Cc1cccc(NC(=O)c2csnn2)n1 | 1 | 2.0 | -6.1 | 1 | 17.6 | -8.6
CCCC(=O)Nc1ccc(C(=O)NNC(=S)NC(=O)c2cccs2)cc1 | 1.2 | 11.4 | 0.5 | 1.2 | 99.1* | 9.8
C/C(=N\NC(=O)c1cccc(N/N=C(\C)c2cc(O)ccc2O)c1)c1cc(O)ccc1O | 3* | 7.8 | 9.2 | 1.8 | 4.5 | -71.5
CCOc1ccc(-c2nn(-c3ccccc3)cc2/C=C(\C#N)S(=O)(=O)c2ccccc2)cc1C | 1 | 8.4 | -11.1 | 1 | 64.0* | i
SMILES | PMI act hi M6P | Rad51 HR inh | WT yeast gro inh | PMI activator | Lmaj promast | Calpain2 inh
O=C(CNC(=O)c1ccccc1)NC1(C(=O)NC2CCCCC2)CCCCC1 | 1 | 5.4 | -5.1 | 1.1 | -2.9 | -5.3
O=S(=O)(c1ccc(F)cc1)N1CCC(N2CCN(c3ccccc3)CC2)CC1 | / | / | / | / | 8.8 | /
Cc1ccccc1OCC(=O)Nc1ccc2c(c1)OCCO2 | / | 7.1 | / | / | / | -15.2
COc1ccc(NS(=O)(=O)c2ccc(N3CCOCC3)c(NC(=O)c3ccc(F)cc3)c2)cc1 | 1 | -2.1 | -17.6 | 0.9 | 71.9* | 27.8
COc1cc(OC)c(NC(C)C(=O)N2CCCC2)cc1Cl (stereo not drawn) | 0.7 | -8.8 | -4.7 | 0.9 | 1.7 | 16.5
O=C(Nc1cc(-c2ccccc2)[nH]n1)c1ccccc1F | / | -0.6 | / | / | / | -3.9
COc1cccc(C2C3=C(CC(C)(C)CC3=O)Nc3cc4c(cc32)OCO4)c1 (stereo not drawn) | 0.9 | -2.0 | -5.7 | 1 | 100.0* | -264.3
Cc1cccc(NC(=O)c2cc(NC(=O)c3ccco3)ccc2Cl)n1 | 0.9 | 0.1 | -3.0 | 0.9 | 85.3* | 7.4
Cn1c(=NC(=O)CN2C(=O)C3CC=CCC3C2=O)sc2ccccc21 (stereo not drawn) | 0.9 | 14.4 | 7.3 | 0.9 | 98.7* | 21.4
COc1ccc(-c2cn3cc(C(=O)NN)ccc3n2)cc1 | 0.9 | / | 35.3 | 0.9 | 1.8 | i
CCOc1ccc(NS(=O)(=O)c2ccc3ncsc3c2)cc1 | 1.1 | / | 6.1 | 1 | 14.4 | 16.0
CN1CCN(C(=O)c2cnn3c(C(F)(F)F)cc(-c4ccc5c(c4)OCO5)nc23)CC1 | 0.9 | 2.4 | 98.5* | 0.8 | 84.2* | 2.4
COc1ccc(C2NC(=O)NC(c3ccccc3)=C2c2nc3ccccc3s2)cc1 (stereo not drawn) | 1 | 0.2 | 26.8 | 0.9 | 37.4 | -175.1
Cc1ccc(NC(=O)C2(c3ccccc3)CCOCC2)c([N+](=O)[O-])c1 | 1 | -28.6 | 1.7 | 1 | -5.5 | 21.2
Cn1c(=O)[nH]c(=O)c2c1nc1n2CC(COc2ccc3ccccc3c2)O1 (stereo not drawn) | / | 3.5 | / | / | / | -26.8
O=C(c1ccccc1F)N(Cc1ccc2c(c1)OCO2)Cc1cc2cc3c(cc2n2nnnc12)OCO3 | 0.9 | 0.0 | 1.8 | 0.9 | 87.5* | -52.7
N=C1S/C(=C\c2ccc(-c3cccc(Cl)c3)o2)C(=O)N1c1nccs1 | 1.3 | -25.5 | -4.1 | 1.2 | 99.2* | -67.9
O=C(Cn1cnc([N+](=O)[O-])n1)NC1CC1 | 1.1 | 7.9 | 4.5 | 1.2 | -4.9 | -22.5
Cn1c(C(=O)OC(C(=O)NC2CCCCC2)c2cccnc2)cc2sccc21 (stereo not drawn) | 0.9 | -1.9 | 0.3 | 0.8 | 96.6* | -14.4
CCOc1ccc(C(=O)NC(=S)Nc2ccc(N3CCCCC3)cc2)cc1[N+](=O)[O-] | 0.9 | / | 27.5 | 0.7 | 99.3* | 17.4
